The nature of series [1]: Body weight during 19-day treatment, L66 and WT mice. Type of series: in vivo, mouse. The conditions noted are these: 5–45 mg/kg oral, 19 days, LMTX in this case LMTB.
The next series deals with L1 mice. The experiment in a line: Behavioural reactions observed on treatment, L1 histology cohorts. In kind it is in vivo, mouse. The conditions noted are these: 75 mg/kg oral, transient.
The test system of series [2] is Line 66 (L66) tau transgenic mice. The experiment in a line: RotaRod motor performance and motor learning, L66 mice. Type of series: in vivo, mouse. Put shortly:
(§1)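 On a four-lane rat RotaRod, pretreatment trials in week 1 were used for cohort matching. Mice then received 2 weeks of daily oral dosing (Monday–Sunday, 08.00–10.00 h): L66 at 5, 15 or 45 mg/kg, WT at 45 mg/kg only. Post-treatment training in week 4 continued dosing 1 h before the first trial. Time to fall was recorded over 12 trials. Learning was scored as trial 12 minus trial 1, and memory as pretreatment versus post-treatment trial 1.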
On the technique in general: In the rotarod test animals must keep their balance on a rotating rod.

For series [3], the system named is wild-type (WT) control mice. The experiment in a line: RotaRod motor performance, WT mice. Type of series: in vivo, mouse. The conditions noted are these: 45 mg/kg oral. Put shortly:
as §1

In another series the target is aggregated tau in L66 (Homo sapiens, UniProt P10636, G652D/P618S). The experiment in a line: Immunohistochemical counts of tau-reactive neurons. Type of series: in vivo, mouse. The conditions noted are these: L66 heterozygous, 8–9 months, MTC 45 mg/kg (35.1 mg MT/kg), 3 weeks. The procedure, abridged:
(§2)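 Separate histology cohorts were killed by Euthatal overdose 1 h after the last dose. Brains were removed, paraformaldehyde-fixed and paraffin-embedded. Sixteen 3-μm sections per brain were stained together with WT, L1 and L66 controls, using mAb 7/51 (hybridoma supernatant 1:300) with HRP anti-mouse detection and haematoxylin counterstain. Tau-reactive neurons were counted by region, expressed as ln(count+1) and as percentage reduction versus zero dose.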

Series [4] relates to Line 1 (L1) tau transgenic mice. Kind of series: Problem-solving task in the water maze. In kind it is in vivo, mouse. Put shortly:
(§3)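 Mice aged 5 months (L1 and WT) received 15 or 45 mg/kg by oral gavage for 5 weeks (Monday–Friday), with dosing continued during testing 1 h before the first trial. Cued training lasted 4 days at 4 trials/day in a 1.5 m pool with water at 21±1°C, curtains drawn and a flagged platform moved daily among 20 sites. Each trial allowed 60 s, with a 2 s stay and a 10-min intertrial interval. Path length and swim speed were video-tracked.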

Series [5] has as its system mitochondrial β-oxidation. The conditions noted are these: ref Visarius et al., 1997; cited from earlier work.
A short description of series [6]: Measurement of methylthioninium levels in the brain of L66 mice. In kind it is in vivo, mouse.
For series [7], the system named is wild-type (WT) control mice. The experiment in a line: Visible platform task in the water maze, WT mice. Type of series: in vivo, mouse. The procedure, abridged: as §3
Another series addresses aggregated tau in Line 1 (Homo sapiens, UniProt P10636). The experiment in a line: Immunohistochemical counts of tau-reactive neurons. In kind it is in vivo, mouse. The note with it: L1 mice, 45 mg/kg oral, 19 days. Put shortly:
as §2

The test system of series [8] is Alzheimer's disease patients. The conditions noted are these: AD of mild or moderate severity, 24 weeks; ref Wischik et al., 2015; cited from earlier work.
Series [9] in a line: Body weight over 8 weeks of oral treatment, L1 and WT mice. Type of series: in vivo, mouse. The conditions noted are these: over 8 weeks of oral administration; identical in WT and L1 cohorts; drug exposure did not differ from vehicle.

Chain of aggregated tau in Line 1 (P10636 613-707): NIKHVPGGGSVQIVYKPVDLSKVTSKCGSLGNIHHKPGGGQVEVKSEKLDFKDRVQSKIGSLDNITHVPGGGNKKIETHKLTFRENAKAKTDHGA
Chain of aggregated tau in L66 (P10636 1-441 isoform P10636-8 P301S/G335D): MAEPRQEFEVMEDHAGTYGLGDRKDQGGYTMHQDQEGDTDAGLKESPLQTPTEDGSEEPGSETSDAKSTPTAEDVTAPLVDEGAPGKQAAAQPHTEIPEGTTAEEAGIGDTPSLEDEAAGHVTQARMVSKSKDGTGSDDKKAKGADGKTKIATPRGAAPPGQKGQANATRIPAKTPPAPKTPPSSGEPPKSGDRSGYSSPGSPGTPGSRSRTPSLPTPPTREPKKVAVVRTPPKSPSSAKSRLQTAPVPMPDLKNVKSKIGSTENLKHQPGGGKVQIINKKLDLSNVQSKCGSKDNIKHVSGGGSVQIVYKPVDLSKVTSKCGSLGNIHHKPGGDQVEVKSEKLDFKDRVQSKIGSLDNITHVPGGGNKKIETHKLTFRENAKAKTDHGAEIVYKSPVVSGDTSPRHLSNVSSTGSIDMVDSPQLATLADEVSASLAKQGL

Turning to “3,7-bis(dimethylamino)phenothiazin-5-ylium chloride [MTC]”, the “effect on body weight compared with vehicle controls” value in [1] is on record as “dose-dependent weight loss”. The behavioural reactions entry with L1 mice was “hunched posture, low activity, piloerection”. Moreover, the “effect on post-treatment RotaRod performance vs vehicle” value in series [2] (5 mg/kg oral) is “significant benefit”; in [2] (15 mg/kg oral) it was “significant benefit”; in series [3], “did not affect the performance”. The “effect on motor learning (difference between trial 1 and trial 12)” value in series [2] (all doses (5, 15, 45 mg/kg)) is “full recovery of motor learning”. For the same substance, the “lowest effective dose, correction of motor learning on RotaRod” value in [2] (oral, 19 days (5 mg/kg of compound)) is 4 mg MT/kg. Moreover, at aggregated tau in L66, the “percentage reduction in counts compared with zero dose, mean over region” value is reported as 44%. Moreover, the “effect on swim speed” value in [4] (L1 and WT mice, 15 and 45 mg/kg oral, visible platform task) is given as “did not alter the velocity”. The “effect on mean number of trials to criterion (three spatial problems)” value is “longer training required to meet criterion” in series [4] (L1 mice, 15 mg/kg oral) and “impairment was reversed” in series [4] (L1 mice, 45 mg/kg oral). The “effect on path length to visible platform” value in [4] (L1 mice, 15 and 45 mg/kg oral, 4 days cued training) was “No drug effect”; in series [7] (15 mg/kg oral) it was “improvement”; in series [7] (45 mg/kg oral), “did not differ from controls”. The “dose required to produce benefit in spatial problem-solving water maze task” value in series [4] (L1 mice, oral, 8 weeks, dose as weight of compound) turned out to be 45 mg/kg. For the same substance, the “concentration for enhancement of mitochondrial β-oxidation” value in [5] is 0.3 µmol/L. For the same substance, in series [6] (5 or 15 mg/kg, LMTX in this case LMTB), the “brain MT concentration with evidence of plateauing of RotaRod performance” value was determined as 0.6 mmol/L. Further, the “mean brain concentration of total MT” value in series [6] (lowest effective dose (4 mg MT/kg), oral) amounted to 150 ± 10 nM. Moreover, the “reduction in tau-reactive neurons, subiculum” value on aggregated tau in Line 1 turned out to be 83%. Further, in [8], the “minimum effective dose at clinical and molecular imaging endpoints” value is reported as 138 mg MT/day. Moreover, in series [9], the weight loss is 15–20%.

(Values after article PMC4416029 (Behavioural Pharmacology, 2015).)
